Screening results as filed in PubChem BioAssay.
HSF1 inhib – HSF1 inhibition; NIH3T3-HGL HSE-luciferase, MG132-induced, luminescence 8 h; stronger effect = lower value; 300,000 tested, 0.77% active; AID 2098; activity change, negative = inhibition, % at 7.5 µM (by protocol);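 active means more than half of replicate wells show activity change below -50%, luminescence cut by over half; inconclusive means some wells, but at most half, below -50%; inactive means no replicate well below -50%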;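 further: luciferase reports HSF-1 transcriptional activity via heat shock element; 0% = median of DMSO wells and -100% = zero luminescence signal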
AI-2 QS modul – modulators of Vibrio harveyi AI-2 quorum sensing system; AID 2094; Vibrio harveyi JMH597 AI-2 luminescence/OD600 ratio, 9 h; stronger effect = lower value; strain lacks LuxN and CqsS sensors; 0 = neutral-control median; 300,000 tested, 0.4% active; activity change, % at 7.5 µM; in the data active means activity change below about -75%, passing the limit was not always enough; inconclusive means no clear call, values can overlap the other calls;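 further: luminescence divided by OD600 gain over 9 h not by final OD600 alone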
ALR H2O2 inh – inhibitors of human sulfhydryl oxidase ALR; P55789; purified ALR, DTT oxidation, H2O2 HRP-luminol luminescence; inhibition, % (test concentration not listed); 290,000 tested, 3.8% active; AID 485317;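 active means mean replicate inhibition above about 79%, with every replicate also reaching it, limit read from the data; inconclusive means only one of the two criteria met; inactive means mean below limit and not every replicate reaching it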
Target sequence (P55789 whole entry, looked up): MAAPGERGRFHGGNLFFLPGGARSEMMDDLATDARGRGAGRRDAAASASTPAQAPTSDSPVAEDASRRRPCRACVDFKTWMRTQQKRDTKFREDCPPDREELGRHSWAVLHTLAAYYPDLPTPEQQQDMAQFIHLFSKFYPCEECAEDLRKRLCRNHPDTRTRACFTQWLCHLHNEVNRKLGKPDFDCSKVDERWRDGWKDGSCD
PHOSPHO1 inh – PHOSPHO1 (human) inhibition; Q8TCT1; recombinant PHOSPHO1, absorbance phosphatase assay; 290,000 tested, 1.1% active; AID 1565; inhibition, % at 13.3 µM; in the data active means inhibition above about 60%
Target sequence (Q8TCT1 whole entry, looked up): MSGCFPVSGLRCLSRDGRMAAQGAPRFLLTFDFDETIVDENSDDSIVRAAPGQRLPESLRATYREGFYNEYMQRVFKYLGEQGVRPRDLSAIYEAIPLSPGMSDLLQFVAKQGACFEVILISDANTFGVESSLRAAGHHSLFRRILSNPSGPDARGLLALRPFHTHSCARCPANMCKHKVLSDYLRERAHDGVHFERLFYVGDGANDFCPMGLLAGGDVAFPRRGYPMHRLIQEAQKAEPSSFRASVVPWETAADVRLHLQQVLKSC
HSF-1 act – increases HSF-1 driven luciferase reporter signal; NIH3T3-HGL HSF-1 luciferase reporter, MG132, 8 h; 100% = twice DMSO control signal; activation, % at 9 µM; 300,000 tested, 1.7% active; AID 504408;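 active means mean replicate activation of at least 50% with a set share of replicates each reaching 50%; inconclusive means only one of those two conditions met; inactive means mean below 50% and too few replicates reaching it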;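 further: 0% = median of the neutral control wells and 100% = twice that signal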
core dimer inh – blocks dimerization of HCV core protein | TR-FRET GST/Flag-core106 dimerization, 1536-well | inhibition, % at 5 µM | AID 1899 | 300,000 tested, 0.33% active;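 active means inhibition above the mean of all tested compounds plus 3 SD, set per screening campaign, cut at about 45% in these data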
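Assay system: tagged HCV core106 pair (GST and Flag); medium: KF-containing HEPES buffer, pH 7.45, DTT, CHAPS, BSA; also added: Eu donor and XL665 acceptor anti-tag antibodies; dosing: 5 µM single dose; timing: compound-protein-antibody incubation 4 h at 22.5 °C; signal: TR-FRET 671 and 617 nm emission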
Starred values were filed as active, the others as inactive; u = inconclusive; x = no result given. Only some compounds are listed: those with a hit (about 6.8% of all), similar ones and a draw of the others.

SMILES | HSF1 inhib | AI-2 QS modul | ALR H2O2 inh | PHOSPHO1 inh | HSF-1 act | core dimer inh
c1ccc(-c2nc3ccccc3nc2N2CCOCC2)cc1 | 2 | 16 | x | -15 | -26 | 1
C/C(=N\O)c1ccc2c3c([nH]c2c1)CCCC3 | 61 | 27 | 97* | 10 | 93* | 10
CC1CN(c2nc(-c3ccc(Br)cc3)nnc2-c2ccccc2)CC(C)N1 (stereo not given) | -10 | 18 | 97* | 36 | 3 | -7
CCc1n[nH]c(=S)n1/N=C/c1ccc2c(c1)OCO2 | 3 | 31 | 16 | 103* | 0 | 3
Cc1ccc(NC(=S)NCCCN2CCOCC2)cc1C | -6 | -1 | 98* | 17 | 9 | -7
Cc1ccc(S(=O)(=O)N2CCC(C(=O)N[C@@H](Cc3ccccc3)C(=O)O)CC2)cc1 | -78* | 21 | 1 | 21 | -81 | -3
O=C(COC(=O)c1ccccc1Oc1ccccc1)NCc1ccco1 | 2 | -2 | 9 | 6 | 1 | 74*
COCCCN(C(=O)C1CCC1)c1c(N)n(Cc2ccccc2)c(=O)[nH]c1=O | x | x | -5 | x | x | x
COc1ccc(CNC(=O)COC(=O)c2cccs2)cc1 | -6 | x | -2 | 16 | 7 | -2
Cc1cc(C)c(NC(=O)CSc2nnc(CNC(=O)c3c(F)cccc3Cl)o2)c(C)c1 | -1 | 75 | -23 | -10 | -10 | 3
COc1ccc(C2c3ccc(O)cc3Oc3ncn4nc(-c5cccnc5)nc4c32)cc1OC (stereo not given) | 3 | 3 | -3 | 34 | 6 | 11
CC(=O)c1ccc(NC(=O)CSc2nc(N)c3cc4c(nc3n2)CCCC4)cc1 | 22 | 19 | -6 | 14 | 30 | 9
C=CCN1C(c2ccccc2)=CS/C1=C(/C#N)c1nnc(N2CCOCC2)n1-c1ccccc1 | 2 | 10 | 99* | 2 | 36 | 9
CN1CCc2nc3sc(C(=O)C45CC6CC(CC(C6)C4)C5)c(N)c3cc2C1 | x | x | -5 | 81* | x | -4
CC(=O)n1c2ccccc2c2nc(NC(C)C)sc21 | -4 | 17 | 99* | 43 | -14 | -14
Oc1ccccc1N1CCN(c2ncccn2)CC1 | x | 10 | 99* | 10 | x | 2
COCCNc1nc(-c2cc(C(=O)Nc3ccccc3)on2)cc(C(C)C)n1 | -1 | 16 | x | x | 5 | -5
CCc1nn2c(=O)cc(COc3ccc(/C=C4\C(=N)N5N=C(C)SC5=NC4=O)cc3)nc2s1 | -1 | 6 | x | 61* | 20 | 47*
O=C(CCN1CCN(C(c2ccccc2)c2ccccc2)CC1)N/N=C/c1ccc(O)cc1 | -2 | 22 | 98* | -5 | -13 | -1
O=C(CSc1nnc(-c2ccncc2)n1Cc1ccco1)OC1CCCCC1 | 7 | 21 | 32 | -38 | -4 | 3
CCN(CC)S(=O)(=O)c1cccc(C(=O)OCC(=O)c2ccc3c(c2)NC(=O)CO3)c1 | 2 | 17 | -23 | -21 | 1 | 1
Oc1ccc(C=Nc2cccc3ncccc23)c(O)c1 | 14 | 13 | x | -3 | 38 | -7
CCOC(=O)c1ccccc1NC(=O)COC(=O)C1CCN(S(=O)(=O)c2ccccc2C(=O)OC)CC1 | -5 | 19 | -1 | x | 9 | 3
CCCCn1c(N)c(N(CCOC)C(=O)c2oc3ccc(OCC)cc3c2C)c(=O)[nH]c1=O | -6 | 15 | -1 | x | 7 | 13
Cc1cc(Cl)ccc1NC(=S)NCc1ccc(F)cc1 | 3 | -5 | -2 | -16 | 22 | -9
SMILES | HSF1 inhib | AI-2 QS modul | ALR H2O2 inh | PHOSPHO1 inh | HSF-1 act | core dimer inh
O=C(/C=C/c1ccc(Cl)cc1)NCCc1ccccc1 | 11 | 25 | x | -17 | 27 | 6
CN(C)CCNC(=O)CN1C(=O)COc2ccc(C(C)(C)C)cc21 | -68* | 5 | 0 | -11 | -75 | -2
O=C(c1ccc(N2CCOCC2)c([N+](=O)[O-])c1)N1CCCCC1 | -1 | 24 | -4 | 74* | -2 | -4
O=C(Nc1ccc2oc(-c3ccncc3)nc2c1)c1ccc([N+](=O)[O-])o1 | 101 | 24 | x | 28 | 84* | 8
Cc1cc2oc3c(c(=O)c2cc1C)C(c1ccc(C(C)C)cc1)N(CCCN1CCOCC1)C3=O (stereo not given) | 33 | 8 | 6 | -1 | 58* | -3
O=C(OCn1ncc(Cl)c(Cl)c1=O)c1ccccc1Cl | -95* | 5 | 67 | -36 | -95 | 14
Cc1cc(C)n2nc(C(=O)N3CCCC(Nc4ccc(F)c(F)c4)C3)cc2n1 (stereo not given) | -3 | 16 | 4 | 23 | -6 | 0
C=CCNC(=O)C1CC(=O)N(c2ccc(OCC(=O)Nc3ccc(C)cc3)cc2)C1 (stereo not given) | -10 | 9 | -3 | 12 | -27 | 1
COCc1cc(Sc2ccc(Cl)cc2)nc(-c2ccccc2)n1 | -3 | 2 | -8 | 7 | 7 | 2
COc1cc(-c2csc(NC3CCCCC3)n2)cc(OC)c1OC | -3 | 13 | 5 | 27 | 11 | 0
CC1CN(S(=O)(=O)c2cccc(-c3csc(-c4ccccc4)n3)c2)CC(C)O1 (stereo not given) | 14 | 29 | 98* | 10 | 21 | 8
O=S(=O)(c1cccc2cccnc12)N1CCN(c2ccc(F)cc2)CC1 | 1 | 13 | x | 12 | 4 | 5
CC(C)COc1ccc(-c2nn(-c3ccccc3)cc2/C=C2/SC(=S)N(CC(=O)O)C2=O)cc1 | -1 | 4 | 97* | 35 | -5 | 20
O=C(Cn1c(=O)n(-c2ccc(F)cc2)c(=O)c2sccc21)NC1CCCCC1 | -6 | 6 | x | 35 | -24 | -1
c1ccc(CCn2nnc3ccccc32)cc1 | 29 | 26 | -6 | 21 | 46 | -6
COc1ccccc1N(C)S(=O)(=O)c1ccc(C(=O)OCC(=O)NCc2cccs2)cc1 | -4 | 17 | -3 | 25 | 8 | -1
O=C1C2CCCN2c2ccc(S(=O)(=O)N3CCOCC3)cc2N1Cc1cccc(C(F)(F)F)c1 (stereo not given) | -85* | -2 | x | 10 | -88 | 8
CSc1nsc(SCC(=O)Nc2ccc(Cl)c(C(=O)O)c2)n1 | -6 | 18 | 6 | 45 | 13 | 5
O=C(Nn1c(-c2ccc(F)cc2)nc2ccccc2c1=O)C1CCCCC1 | 0 | 12 | x | 0 | -5 | 2
CCOc1ccc(C(=O)NC2=NCCS2)cc1 | 28 | 30 | 1 | 43 | 66* | -3
Cc1cc(C)nc(NC(=NCCc2c[nH]c3ccccc23)NC(=O)C(C)(C)C)n1 | 1 | x | -2 | -41 | 13 | -7
Cc1ccc(Nc2nc(CSc3nnc(-c4ccncc4)n3C)cs2)cc1 | 8 | 36 | 42 | -29 | 9 | 7
CCCCOC1(c2ccccc2)NC(=S)NN=C1c1ccccc1 (stereo not given) | -3 | 1 | 38 | 71* | 9 | 5
c1csc(-c2ccn[nH]2)c1 | -12 | 10 | -1 | 28 | 6 | -8
CC(=O)c1ccc(NC(=O)CSc2nc(=O)cc(N)n2-c2ccccc2)cc1 | 15 | 18 | 99* | 30 | 8 | 3
SMILES | HSF1 inhib | AI-2 QS modul | ALR H2O2 inh | PHOSPHO1 inh | HSF-1 act | core dimer inh
O=C(CC(c1ccccc1)c1ccccc1)N1CCN(c2ccccn2)CC1 | 9 | -22 | -61 | 66* | 9 | 6
O=C(CCSc1ccc(Br)cc1)c1ccc(O)cc1 | 14 | -77* | x | 16 | 27 | 6
CCOC(=O)c1[nH]cnc1C(=O)N1CCN(C(=O)OC(C)(C)C)CC1 | x | x | 2 | x | x | x
Cc1ccc(S(=O)(=O)NCCOc2nc(N3CCOCC3)nc(N3CCOCC3)n2)cc1 | 22 | 5 | -8 | 12 | 58* | 1
NS(=O)(=O)c1ccc(CCNC(=O)CN2CCN(c3ccccc3F)CC2)cc1 | -5 | 30 | -1 | -10 | 17 | -3
CCn1c(CSc2nc3ccccc3s2)nnc1SCC(=O)c1ccc(Cl)cc1 | 16 | 17 | 12 | 73* | 11 | -7
